The term CC50 denotes the concentration giving 50% cytotoxicity. A word on the EC50: it is the concentration that produces a half-maximal response. For orientation: EC90 means the point of the concentration-response curve where the effect stands at 90%.

For series [1], the system named is CCRF-CEM. Briefly: (§1) Cytotoxicity against human CEM cells after 6 days by trypan blue exclusion method. The conditions noted are these: ccrf-cem, 144 h. The series is classed as cell-based.
Series [2] has as its system Vero. The series is described as follows: (§2) Cytotoxicity against African green monkey Vero cells after 3 days by hemocytometric method. The conditions noted are these: chlorocebus sabaeus, vero, 72 h. Type of series: cell-based.
Series [3] relates to PBMC. The series is described as follows: (§3) Cytotoxicity against human PBMC after 6 days by trypan blue exclusion method. The series is classed as cell-based. The conditions noted are these: pbmc, 144 h.
Series [4] has as its system Huh-7. Briefly: (§4) Cytotoxicity against human HuH7 cells assessed as reduction in rRNA levels after 5 days by RT-PCR analysis. The conditions noted are these: huh-7, 120 h. Type of series: cell-based. Put shortly:
(§5)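 Huh-7 cells carrying a genotype 1b subgenomic HCV replicon were exposed to compounds at concentrations […]. Total RNA was then extracted and amplified to quantify both replicon HCV RNA (antiviral read-out) and cellular ribosomal RNA (cytotoxicity read-out), in the same cultures at the same time.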

Series [5] deals with Hepatitis C virus. The series is described as follows: Antiviral activity against HCV genotype 1b subgenomic replicon infected in human HuH7 clone B cells assessed as inhibition of viral RNA replication after 5 days by RT-PCR method. Type of series: functional, organism-based, Hepacivirus hominis. The conditions noted are these: subtype 1b, Huh-7, 120 h. Put shortly: as §5
Background: In antiviral work, replicon cells carry a viral genome segment that copies itself.

The nature of series [6]: as §2. Type of series: cell-based. The conditions noted are these: chlorocebus sabaeus, Vero cells.
Series [7] can be described thus: as §1. Type of series: cell-based, CCRF-CEM. The conditions noted are these: CEM cells.
Series [8] can be described thus: as §3. The series is classed as cell-based. The conditions noted are these: PBMC.
The nature of series [9]: as §4. Type of series: cell-based, Huh-7. The conditions noted are these: HuH7 cells. Put shortly: as §5

With `Nc1ccn([C@@H]2O[C@H](CO)[C@@H](O)[C@@]2(F)Cl)c(=O)n1`, the CC50 in series [1] was determined as 11 µM; in [2] it was 63 µM; in series [3], 9.3 µM; in series [4], 12 µM. In series [5], the EC50 was over 10 µM.
As for `O=c1ccn([C@@H]2O[C@H](CO)[C@@H](O)[C@@]2(F)Cl)c(=O)[nH]1`, the CC50 in series [1], in series [2], in [3] and in series [4] was over 100 µM each time. Further, the EC50 in series [5] is over 10 µM. Further, the EC90 in series [5] is over 10 µM.
As for `Nc1ncnc2c1ncn2[C@@H]1O[C@H](CO)[C@@H](O)[C@@]1(F)Cl`, the CC50 in series [1], in series [2], in series [3] and in series [4] was over 100 µM each time. In addition, the EC50 in [5] was over 10 µM.
Regarding `Nc1nc2c(ncn2[C@@H]2O[C@H](CO)[C@@H](O)[C@@]2(F)Cl)c(=O)[nH]1`, the half-maximal cytotoxic concentration (CC50) in [1], in series [2], in series [3] and in [4] was over 100 µM in each case. The EC50 in series [5] was over 10 µM. In addition, in series [5], the EC90 was over 10 µM.
Take `CC(C)OC(=O)[C@H](C)N[P@](=O)(OC[C@H]1O[C@@H](n2cnc3c(=O)[nH]c(N)nc32)[C@](F)(Br)[C@@H]1O)Oc1ccccc1`: the CC50 in series [1], in series [2], in series [3] and in series [4] was over 100 µM throughout. In [5], the EC50 is over 10 µM. Besides, in [5], the EC90 is over 10 µM.
For `O=c1ccn([C@@H]2O[C@H](CO)[C@@H](O)[C@@]2(F)Br)c(=O)[nH]1`, the 50% cytotoxic concentration (CC50) in series [1], in series [2], in series [3] and in series [4] was over 100 µM throughout. In addition, the EC50 in [5] was over 10 µM. For the same compound, in [5], the EC90 was over 10 µM.
Regarding `Nc1nc2c(ncn2[C@@H]2O[C@H](CO)[C@@H](O)[C@@]2(F)Br)c(=O)[nH]1`, the CC50 in series [1], in series [2], in [3] and in series [4] was over 100 µM throughout. In addition, the EC50 in series [5] is over 10 µM.
`Nc1ccn([C@@H]2O[C@H](CO)[C@@H](O)[C@@]2(F)Br)c(=O)n1`: the 50% cytotoxic concentration (CC50) in series [1] is 3.2 µM; in series [2] it was 2.9 µM; in series [3], over 100 µM; in series [4], 2.9 µM. The EC50 in series [5] amounted to 5.1 µM. In addition, the EC90 in [5] is over 10 µM.
As for `Nc1ncnc2c1ncn2[C@@H]1O[C@H](CO)[C@@H](O)[C@@]1(F)Br`, the CC50 in series [1], in series [2], in series [3] and in [4] was over 100 µM in each case. Further, in series [5], the EC50 is over 10 µM.
`CC(C)OC(=O)[C@H](C)NP(=O)(OC[C@H]1O[C@@H](n2cnc3c(N)ncnc32)[C@](F)(Br)[C@@H]1O)Oc1ccccc1` (mixture of isomers): the CC50 in series [1] was 29 µM; in series [2], 71 µM; in [3], 19 µM; in series [4], 6.9 µM. The EC50 in series [5] is over 10 µM.
`CC(C)OC(=O)[C@H](C)NP(=O)(OC[C@H]1O[C@@H](n2ccc(=O)[nH]c2=O)[C@](F)(Cl)[C@@H]1O)Oc1ccccc1` (mixture of isomers): the CC50 in series [1] is 90 µM; in series [2], over 100 µM; in series [3] it was over 100 µM; in [4], 1.3 µM. For the same compound, in series [5], the 50% effective concentration (EC50) came out at 0.9 µM. Also, in series [5], the EC90 was determined as 3.7 µM.
As to `CC(C)OC(=O)[C@H](C)NP(=O)(OC[C@H]1O[C@@H](n2cnc3c(N)ncnc32)[C@](F)(Cl)[C@@H]1O)Oc1ccccc1` (mixture of isomers), the CC50 in series [1] is 15 µM; in series [2], over 100 µM; in series [3], 26 µM; in series [4], 1.6 µM. Besides, the EC50 in [5] worked out at 2.7 µM. Besides, in [5], the EC90 was at least 10 µM.
Turning to `CC(C)OC(=O)[C@H](C)NP(=O)(OC[C@H]1O[C@@H](n2ccc(=O)[nH]c2=O)[C@](F)(Br)[C@@H]1O)Oc1ccccc1` (mixture of isomers), in [6], the half-maximal cytotoxic concentration (CC50) at 72 h was over 100 µM. For the same compound, the CC50 in [4] was determined as 8 µM. In [5], the EC50 was determined as 0.4 µM and the EC90 amounted to 2 µM.
As to `CC(C)OC(=O)[C@H](C)NP(=O)(OC[C@H]1O[C@@H](n2ccc(N)nc2=O)[C@](F)(Br)[C@@H]1O)Oc1ccccc1` (mixture of isomers), the CC50 was over 100 µM in [1], over 100 µM in series [2], over 100 µM in series [3] and 6.8 µM in series [4]. Further, the EC50 in series [5] is 2.4 µM. The EC90 in [5] was at least 10 µM.
Consider `CC(C)OC(=O)[C@H](C)NP(=O)(OC[C@H]1O[C@@H](n2ccc(N)nc2=O)[C@](F)(Cl)[C@@H]1O)Oc1ccccc1` (mixture of isomers), for which the CC50 in series [1] was over 100 µM; in [2] it was over 100 µM; in series [3] it was over 100 µM; in series [4], 23 µM. Further, the EC50 in series [5] worked out at 0.7 µM. Moreover, the EC90 in [5] was found to be 3.4 µM.
`CC(C)OC(=O)[C@H](C)NP(=O)(OC[C@H]1O[C@@H](n2cnc3c(=O)[nH]c(N)nc32)[C@](F)(Cl)[C@@H]1O)Oc1ccccc1` (mixture of isomers): the CC50 in series [1] was 84 µM; in series [2] it was over 100 µM; in series [3], over 100 µM; in series [4] it was over 100 µM. For the same compound, the EC50 in [5] is over 10 µM.
Turning to `CC(C)OC(=O)[C@H](C)N[P@](=O)(OC[C@H]1O[C@@H](n2ccc(=O)[nH]c2=O)[C@](C)(F)[C@@H]1O)Oc1ccccc1` [SOFOSBUVIR], the CC50 at 144 h in series [7] and in series [8] was over 100 µM in each case. In series [6], this compound displayed a CC50 at 72 h of over 100 µM. For the same compound, the CC50 at 120 h in [9] is over 100 µM. Also, the EC50 in series [5] came out at 0.05 µM. Further, in [5], the EC90 came to 0.37 µM.

Source of the values: ChEMBL document CHEMBL4411320, “Synthesis and anti-HCV activity of β-d-2'-deoxy-2'-α-chloro-2'-β-fluoro and β-d-2'-deoxy-2'-α-bromo-2'-β-fluoro nucleosides and their phosphoramidate prodrugs” (Bioorg Med Chem, 2019).
